Experimental data as given in ChEMBL document CHEMBL1124298, “Synthesis and antineoplastic activity of 5-aryl-2,3-dihydropyrrolo[2,1-b]thiazole-6,7-dimethanol 6,7-bis(isopropylcarbamates)” (J Med Chem, 1988).

Legend:
[1] = test system: HL-60; experiment: Growth inhibitory activity against HL-60 human promyelocytic leukemia cell line relative to NSC-278214; assay type: functional
[2] = test system: HL-60; experiment: Concentration required to reduce cell number (HL-60 human promyelocytic leukemia cell line) on day 7 by 50%; assay type: functional, cell-based; settings: HL-60, 168 h
Procedure, shortened: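 HL-60 cells were grown in RPMI 1640 with 10% heat-inactivated FBS at 37 °C in humidified 10% CO2, resuspended at 10⁵/mL, and given drug. Drug was dissolved in DMSO, with at most 0.2% DMSO in the culture. Cells were counted by Coulter counter on day 7. IC50 is the concentration that reduced cell number by 50%. Values are from three experiments.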

Row | SMILES | Potency [1] | IC50 [2] [nM]
1 | CC(C)NC(=O)OCc1c(COC(=O)NC(C)C)c(-c2ccccc2)n2c1SCC2 | 1 | 1500
2 | CC(C)NC(=O)OCc1c(COC(=O)NC(C)C)c(-c2ccc(Cl)c(Cl)c2)n2c1CCC2 | 1 | 1500
3 | CC(C)NC(=O)OCc1c(COC(=O)NC(C)C)c(-c2ccc(F)cc2)n2c1SCC2 | 0.94 | 1600
4 | CC(C)NC(=O)OCc1c(COC(=O)NC(C)C)c(-c2ccc(Cl)cc2)n2c1SCC2 | 1.76 | 850
5 | CC(C)NC(=O)OCc1ccccc1COC(=O)NC(C)C | <0.005 | > 300000
6 | CC(C)NC(=O)OCc1c(COC(=O)NC(C)C)c(-c2ccc(Cl)c(Cl)c2)n2c1SCC2 | 0.79 | 1900
